Experimental data taken from ChEMBL document CHEMBL2151006 (Eur J Med Chem, 2012).

Tests used:
[1] = species on record: Homo sapiens; test: Selectivity index, ratio of Ki for human recombinant CB1 receptor to Ki for human recombinant CB2 receptor
[2] = biological target: T1, Cannabinoid receptor 1 (Homo sapiens, UniProt P21554); test: biochemical; type: cell-based, HEK293
[3] = biological target: T2, Cannabinoid receptor 2 (Homo sapiens, UniProt P34972); test: Displacement of [3H]CP55940 from human recombinant CB2 receptor transfected in HEK cell membranes; design: species or system HEK293
[4] = biological target: CYP3A4 (Homo sapiens, UniProt P08684); test: Metabolic stability assessed as human recombinant CYP3A4-mediated drug metabolism by measuring compound remaining after 1 hr; type: ADME; conditions: read-out: Drug metabolism
Procedure, shortened: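 Recombinant hCYP3A4 at 20 pmol/mL in 100 mM phosphate pH 7.4 with 1 mM EDTA, […]. Incubation was 1 h at 37 °C with or without NADPH regenerating system, then stopped with cold acetonitrile. Percent remaining is the MS peak area with NADPH over that without, ×100.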

[5] = Metabolic stability in rat plasma assessed as compound remaining measured at 3 hrs; type: ADME, cell-free; conditions: read-out: Stability
Procedure, shortened: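 Fresh rat plasma was spiked with compound and incubated at 37 °C with gentle agitation, in duplicate. Samples were taken at 0, 30 min and 3 h and proteins precipitated with acetonitrile. LC-ESI+-MS/MS in MRM mode; percent remaining is peak area relative to time 0.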

[6] = test system: MDR1; test: Efflux ratio of permeability from basolateral to apical side over apical to basolateral side in human MDR1 transfected MDCK2 cells at 10 uM after 2 hrs; type: ADME, cell-based, Canis lupus familiaris, MDCK-II; conditions: dog, MDCK-MDR1
[7] = Intrinsic clearance in rat liver microsomes; type: ADME, Microsome; conditions: read-out: CLH
[8] = biological target: T2, Cannabinoid receptor 2; test: Agonist activity at human CB2 receptor transfected in CHO cell membranes by [35S]GTPgammaS binding assay; type: functional
[9] = Intrinsic clearance in human liver microsomes; type: ADME, Microsome; conditions: read-out: CLH
[10] = test system: MDR1; test: Apparent permeability across apical to basolateral side in human MDR1 transfected MDCK2 cells at 10 uM after 2 hrs; type: ADME, cell-based, Canis lupus familiaris, MDCK-II; conditions: dog, MDCK-MDR1
[11] = biological target: T2, Cannabinoid receptor 2; conditions: CHO, 0.001 to 10 uM
[12] = biological target: T1, Cannabinoid receptor 1; test: Agonist activity at human CB1 receptor transfected in CHO cell membranes at 0.001 to 30 uM by [35S]GTPgammaS binding assay relative to CP55940; type: functional
[13] = biological target: T1, Cannabinoid receptor 1; test: Agonist activity at human CB1 receptor transfected in CHO cell membranes by [35S]GTPgammaS binding assay; type: functional

T2 sequence (P34972 whole entry): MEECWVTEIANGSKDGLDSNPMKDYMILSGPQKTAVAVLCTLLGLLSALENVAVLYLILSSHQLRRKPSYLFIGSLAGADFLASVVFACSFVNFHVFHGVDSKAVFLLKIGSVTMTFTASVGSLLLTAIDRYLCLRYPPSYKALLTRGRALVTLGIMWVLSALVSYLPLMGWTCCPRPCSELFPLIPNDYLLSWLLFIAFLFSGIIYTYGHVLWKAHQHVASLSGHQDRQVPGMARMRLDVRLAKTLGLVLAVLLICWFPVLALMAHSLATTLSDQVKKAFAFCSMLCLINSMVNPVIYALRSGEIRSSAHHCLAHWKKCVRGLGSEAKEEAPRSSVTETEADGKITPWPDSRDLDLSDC
T1 sequence (P21554 whole entry): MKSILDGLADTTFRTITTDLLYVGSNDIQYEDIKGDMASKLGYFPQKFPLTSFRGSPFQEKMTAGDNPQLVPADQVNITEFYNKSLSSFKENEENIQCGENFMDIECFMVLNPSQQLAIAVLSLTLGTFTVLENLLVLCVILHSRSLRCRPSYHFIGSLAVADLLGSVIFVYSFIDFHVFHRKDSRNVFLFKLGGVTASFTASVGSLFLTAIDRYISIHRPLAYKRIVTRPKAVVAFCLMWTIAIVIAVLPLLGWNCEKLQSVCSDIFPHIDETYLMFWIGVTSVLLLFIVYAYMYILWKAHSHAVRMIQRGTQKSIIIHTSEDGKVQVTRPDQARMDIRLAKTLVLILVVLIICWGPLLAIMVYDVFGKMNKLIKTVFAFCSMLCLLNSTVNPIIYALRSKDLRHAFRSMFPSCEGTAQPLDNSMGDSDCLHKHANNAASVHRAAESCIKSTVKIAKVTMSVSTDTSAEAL
Sequence of CYP3A4 (P08684 whole entry): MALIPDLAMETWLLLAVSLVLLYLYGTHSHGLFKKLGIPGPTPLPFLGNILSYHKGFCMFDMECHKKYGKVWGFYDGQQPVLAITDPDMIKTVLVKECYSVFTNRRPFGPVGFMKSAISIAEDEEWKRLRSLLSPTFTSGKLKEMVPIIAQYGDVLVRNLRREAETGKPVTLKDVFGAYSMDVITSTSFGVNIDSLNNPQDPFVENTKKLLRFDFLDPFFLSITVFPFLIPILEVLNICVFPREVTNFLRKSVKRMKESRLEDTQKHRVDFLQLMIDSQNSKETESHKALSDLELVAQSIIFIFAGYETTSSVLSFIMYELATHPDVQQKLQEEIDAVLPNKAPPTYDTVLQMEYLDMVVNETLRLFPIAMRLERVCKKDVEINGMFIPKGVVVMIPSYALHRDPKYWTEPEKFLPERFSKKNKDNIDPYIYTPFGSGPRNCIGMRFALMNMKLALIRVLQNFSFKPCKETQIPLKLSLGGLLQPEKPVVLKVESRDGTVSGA

| SMILES | Ratio Ki [1] | Ki [2] | Ki [3] | other results |
| --- | --- | --- | --- | --- |
| CCCn1cc(C(=O)N[C@@H]2C(C)(C)C3CC[C@]2(C)C3)c(=O)c2ccc(F)cc21 | 57 | 193 nM | 2.9 nM |  |
| CCCn1cc(C(=O)N[C@@H]2C(C)(C)C3CC[C@]2(C)C3)c(=O)c2ccc(Sc3ccccc3)cc21 | 31 | 11 nM | 0.4 nM |  |
| CCCCCn1cc(C(=O)NCc2ccc(Cl)c(Cl)c2)c(=O)c2ccc(Br)cc21 | 5 | 660 nM | 130 nM |  |
| CC1(C)C2CC[C@](C)(C2)[C@@H]1NC(=O)c1cn(CCCCSc2ccccc2)c2cc(Sc3ccccc3)ccc2c1=O | > 1540 | > 10000 nM | 6.5 nM |  |
| CCCCCn1cc(C(=O)NOC)c(=O)c2ccc(Sc3ccccc3)cc21 | 1.4 | 490 nM | 340 nM |  |
| CCCCCn1cc(C(=O)NC23CC4CC(CC(C4)C2)C3)c(=O)c2ccc(F)cc21 | 38 |  |  |  |
| CCCCCn1cc(C(=O)N[C@@H]2C(C)(C)C3CC[C@]2(C)C3)c(=O)c2ccc(F)cc21 | 17 | 4 nM | 0.3 nM |  |
| CN(C)CCn1cc(C(=O)N[C@@H]2C(C)(C)C3CC[C@]2(C)C3)c(=O)c2ccc(Sc3ccccc3)cc21 | 23 | 28.8 nM | 1.3 nM |  |
| CN(C)CCn1cc(C(=O)N[C@@H]2C(C)(C)C3CC[C@]2(C)C3)c(=O)c2ccc(F)cc21 |  |  | 7.9 nM |  |
| CCCCCn1cc(C(=O)NN2CCCCC2)c(=O)c2ccc(Sc3ccccc3)cc21 | 2.2 | 28.9 nM | 13.3 nM |  |
| CCCCCn1cc(C(=O)N[C@@H]2C(C)(C)C3CC[C@]2(C)C3)c(=O)c2ccc(Sc3ccccc3)cc21 | 27.2 | 2.45 nM | 0.09 nM |  |
| CCn1cc(C(=O)N[C@@H]2C(C)(C)C3CC[C@]2(C)C3)c(=O)c2ccc(F)cc21 | 131 | 960 nM | 7.3 nM | remaining at 1 h [4]: 1%; remaining at 3 h [5]: 92%; efflux ratio at 2 h, 10 µM [6]: 1; microsomal CLint [7]: > 700 µL/min/mg; EC50 [8]: 17.2 nM; microsomal CLint [9]: > 700 µL/min/mg; Papp A→B at 2 h, 10 µM [10]: 0.17 ×10⁻⁶ cm/s; Emax [11]: 45% |
| Cc1cccc(Cn2cc(C(=O)N[C@@H]3C(C)(C)C4CC[C@]3(C)C4)c(=O)c3ccc(F)cc32)c1 | > 317 | > 10000 nM | 31.5 nM |  |
| CCCCCn1cc(C(=O)NCc2ccc(Cl)c(Cl)c2)c(=O)c2ccc(-c3ccccc3)cc21 | < 0.04 | 390 nM | > 10000 nM |  |
| CCCCCn1cc(C(=O)NC2CN3CCC2CC3)c(=O)c2ccc(Sc3ccccc3)cc21 (centres undefined) | 1.7 | 151 nM | 89.1 nM |  |
| O=C(NN1CCCCC1)c1cn(-c2ccc(Cl)cc2)c2cc(F)ccc2c1=O |  | > 10000 nM | > 10000 nM |  |
| CCCCCn1cc(C(=O)NCCN2CCOCC2)c(=O)c2ccc(Sc3ccccc3)cc21 | 0.5 | 63.2 nM | 119 nM |  |
| COCCn1cc(C(=O)N[C@@H]2C(C)(C)C3CC[C@]2(C)C3)c(=O)c2ccc(F)cc21 | 54 | 297 nM | 5.5 nM |  |
| CCCCCn1cc(C(=O)N2CCC[C@H]2C(N)=O)c(=O)c2ccc(Sc3ccccc3)cc21 | 6.5 | 1490 nM | 230 nM |  |

| SMILES | Ratio Ki [1] | Ki [2] | Ki [3] | other results |
| --- | --- | --- | --- | --- |
| COCCn1cc(C(=O)N[C@@H]2C(C)(C)C3CC[C@]2(C)C3)c(=O)c2ccc(Sc3ccccc3)cc21 | 22 | 23.8 nM | 1.1 nM |  |
| CCCCn1cc(C(=O)N[C@@H]2C(C)(C)C3CC[C@]2(C)C3)c(=O)c2ccc(F)cc21 | 17 | 14.4 nM | 0.8 nM |  |
| CC1(C)C2CC[C@](C)(C2)[C@@H]1NC(=O)c1cnc2cc(F)ccc2c1O |  | > 10000 nM | 957 nM |  |
| CCn1cc(C(=O)N[C@@H]2C(C)(C)C3CC[C@]2(C)C3)c(=O)c2ccc(Sc3ccccc3)cc21 | 42 | 181 nM | 4.4 nM |  |
| CCCCCn1cc(C(=O)NC(CC)CO)c(=O)c2ccc(Sc3ccccc3)cc21 (centres undefined) | 2.9 | 58.2 nM | 19.9 nM |  |
| Cc1cccc(Cn2cc(C(=O)N[C@@H]3C(C)(C)C4CC[C@]3(C)C4)c(=O)c3ccc(Sc4ccccc4)cc32)c1 | 5 | 669 nM | 139 nM |  |
| CCCCCn1cc(C(=O)NC(C)C)c(=O)c2ccc(Sc3ccccc3)cc21 | 1.4 | 20.9 nM | 14.8 nM |  |
| CCCCCn1cc(C(=O)NOCc2ccccc2)c(=O)c2ccc(Sc3ccccc3)cc21 | 0.7 | 12.9 nM | 19.3 nM |  |
| CCCCCn1cc(C(=O)NN(C)C)c(=O)c2ccc(Sc3ccccc3)cc21 | 1.1 | 86.6 nM | 77.5 nM |  |
| C=Cn1cc(C(=O)N[C@@H]2C(C)(C)C3CC[C@]2(C)C3)c(=O)c2ccc(F)cc21 | 235 | 3570 nM | 15.2 nM |  |
| CCCCCn1cc(C(=O)NCc2ccc(Cl)c(Cl)c2)c(=O)c2ccc(Sc3ccccc3)cc21 | < 0.04 | 420 nM | > 10000 nM | remaining at 1 h [4]: 25%; remaining at 3 h [5]: 100%; Emax [12]: 55.8%; efflux ratio at 2 h, 10 µM [6]: 0.4; microsomal CLint [7]: > 700 µL/min/mg; EC50 [13]: 791 nM; microsomal CLint [9]: > 700 µL/min/mg; Papp A→B at 2 h, 10 µM [10]: 0.14 ×10⁻⁶ cm/s |
| CCCCn1cc(C(=O)N[C@@H]2C(C)(C)C3CC[C@]2(C)C3)c(=O)c2ccc(Sc3ccccc3)cc21 | 31 | 4.7 nM | 0.1 nM |  |
| CC1(C)C2CC[C@](C)(C2)[C@@H]1NC(=O)c1cn(CCCCO)c2cc(F)ccc2c1=O | 26 | 398 nM | 15.2 nM |  |
| CC1(C)C2CC[C@](C)(C2)[C@@H]1NC(=O)c1cn(CCCCO)c2cc(Sc3ccccc3)ccc2c1=O | 15 | 38.6 nM | 2.5 nM |  |
| CC1(C)C2CC[C@](C)(C2)[C@@H]1NC(=O)c1c[nH]c2cc(F)ccc2c1=O | > 10 |  |  |  |
| O=C(NN1CCCCC1)c1cn(-c2ccc(F)cc2)c2cc(Sc3ccccc3)ccc2c1=O |  | > 10000 nM | > 10000 nM |  |
| Cn1cc(C(=O)N[C@@H]2C(C)(C)C3CC[C@]2(C)C3)c(=O)c2ccc(F)cc21 | > 106 | > 10000 nM | 93.9 nM |  |
| CCCCCn1cc(C(=O)NC23CC4CC(CC(C4)C2)C3)c(=O)c2ccc(Sc3ccccc3)cc21 | 3.3 |  |  |  |
| Cn1cc(C(=O)N[C@@H]2C(C)(C)C3CC[C@]2(C)C3)c(=O)c2ccc(Sc3ccccc3)cc21 | 117 | 1870 nM | 16 nM |  |
